Data published in the EternaBench riboswitch data.

Tested on: MS2 coat protein
Test: apparent Kd, MS2 coat protein; higher = weaker binding; RNA-MaP array
Method in brief: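 On an Illumina sequencing chip, sequenced DNA templates served for transcription of the designed RNAs, which were then bound at room temperature by fluorescently labeled MS2 coat protein at 1.5 nM to 3 μM, with or without input ligand. Apparent Kd is the median of the fits to each cluster's binding curve. Only designs measured on at least 10 clusters were kept.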

[1] = designed as: OFF switch for flavin mononucleotide, no ligand
[2] = ligand present: flavin mononucleotide, designed as: OFF switch for flavin mononucleotide
[3] = designed as: ON switch for flavin mononucleotide, no ligand
[4] = ligand present: flavin mononucleotide, designed as: ON switch for flavin mononucleotide
[5] = designed as: ON switch for theophylline, no ligand
[6] = ligand present: theophylline, designed as: ON switch for theophylline
[7] = designed as: ON switch for tryptophan, no ligand
[8] = ligand present: tryptophan, designed as: ON switch for tryptophan

Sequence	apparent Kd [1]	apparent Kd [2]	other results
GCCUAUAUUGUCAGGAUAUGCAUAAAGGAAAAGAAGCAGAAGGGACAUGAGGAUCACCCAUGUUACAGCCAAUA	6.84 nM	12.6 nM	
GCCUGACCCAUAGGAUAUCGCGUAGCUGCCGGCUACGACACAUGAGGAUCACCCAUGUAUCAAAUCGAGAAGGAUGAUCUGCAA			apparent Kd [3]: 272 nM; apparent Kd [4]: 168 nM
GCGGAACAUGAGGAUCACCCAUGUCAGGAUAUACGCACGGAGUAGGAGGAGGCCUAUGGUAGAAGGGACAGUGA	10.8 nM	10.2 nM	
GCGGGACAUGAGGAUCACCCAUGUGAGGAUAUGUGCAGUGGCAGGGACAGUUAAAAGUACAGAAGGCACAGCCC	19.7 nM	17.6 nM	
GCUAUAUCGUAGCUAACAUGAGGAUCACCCAUGUGAAGGAAGAGAAGGUGCAUCUAACAGACCCGCAAGGAUAUCUAGAUAAAG			apparent Kd [3]: 18.8 nM; apparent Kd [4]: 16.1 nM
GCUAUGAACGUAGGAUAUGAAGCCUGGCUUGGUUCAGAAGGACGUGAGUAAGUGAGGUCCUGACAUGAGGAUCACCCAUGUACA	23.9 nM	31.7 nM	
GCUCUGUCAGGAUAUAGGACGGCAACAGGCAAACUAAGCAACUAGAAGGGACAUGAGGAUCACCCAUGUAGCGC	9.33 nM	9.2 nM	
GGAAAAUAUAGGGAUACCAGAUAUGGCGUUGACAUGAGGAUCACCCAUGUCUUAGCAGUGAUCCCUUGGCAGCCCACACCAUCCG			apparent Kd [5]: 71.6 nM; apparent Kd [6]: 34 nM
GGAAUGUCGUAGGAUAUAUGAUCUGUAAGGUAGAUAGAAGGACGAACAUGAGGAUCACCCAUGUGGAGGAUGUU	15.5 nM	27.5 nM	
GGAGGCCUUAGGGAUACCAGCUAAGUUGAGUACAUGAGGAUCACCCAUGUGUUCCCAGAGAGCCCUUGGCAGCCCUCAUCCGUUC			apparent Kd [5]: 11.6 nM; apparent Kd [6]: 10.8 nM
GGCCUUUCGGUAAGGAUAUCCCUCCGCGCAGAUUGGGAGAAGGUACAUGAGGAUCACCCAUGUUUUAUGGCUGC	9.4 nM	10.8 nM	
GGCGACAUGAGGAUCACCCAUGUGACACCUCGAGGACCGGUACGGCCGCCACUCGUAACCUGCACUAUAGCUACCACGAUUAGCC			apparent Kd [7]: 193 nM; apparent Kd [8]: 42.4 nM
GGCGGGAGAAUAGGAUAUUCCGGUAAUCGACAUGAGGAUCACCCAUGUACCGUUCAACCGAUACCGAAGAAGGAUUAUAAGCCU			apparent Kd [3]: 16.6 nM; apparent Kd [4]: 13.8 nM
GGGCCACCUCUAACAUGAGGAUCACCCAUGUUCGUCGGUUCCGAGGAUAUGUCUAGACGUAACGGACAGAAGGCGGUCCGGCUG	26.2 nM	81 nM	
GGGCGACUAGGAUAUACAGGAAGUUAAUGAGUGUCAAAGAAACAUGAGGAUCACCCAUGUAGAAGGAGUGCUAU	11.2 nM	12.6 nM	
GUAACUCAGGUCAGGAUAUUCGAGUAAGGGAAAACGAAGAAGGGACAUGAGGAUCACCCAUGUAACACGACUAU	18.1 nM	86.3 nM	
GUAAGACAUGAGGAUCACCCAUGUGUCGAUACCAGCCCUGCCUCUGGCCCUUGGCAGCGACUCGCACACCUCGCACUGCACAAGU			apparent Kd [5]: 54.9 nM; apparent Kd [6]: 73.2 nM
GUAGGUUGCCAAGGAUAUGCGGGUACUCUUCCGAAACAUGAGGAUCACCCAUGUACUCUCCUGUAGCAGAAGGUGGCUUGGUGA	493 nM	269 nM	
GUAUAUACAUAGGAUAUGUCGGCCGGUUAUGCAACAGAAGGAUGUACAUGAGGAUCACCCAUGUCAAUUGGGAG	74.6 nM	220 nM	
GUAUCGGUUGAGAAGGCGGCGGAGACAUAACUUGGUCCCAACAUGAGGAUCACCCAUGUUAAAUCCGAGGAUAUCAACAAAGCC	6.84 nM	18.9 nM	
GUAUUCAUGACGGCCGCCACUGCAAGCCUCCUCAUGGCAGAUUGACAUGAGGAUCACCCAUGUCUCAGGACCGGGUCUGGCAUCC			apparent Kd [7]: 188 nM; apparent Kd [8]: 171 nM
GUCCUACAUGAGGAUCACCCAUGUGGUCGUGGUAUAGGAUAUUAGGACUUUGUAAUCAGUUAAGAAGGAUAUCACU			apparent Kd [3]: 60.1 nM; apparent Kd [4]: 17.4 nM
GUCCUCGACACGGCCGCCACUGGCUCGCCUGUUGGCGCCGACCCACAUGAGGAUCACCCAUGUUCCAGGACCGGGUGUCACAGCA			apparent Kd [7]: 224 nM; apparent Kd [8]: 157 nM
